Laboratory results: ChEMBL document CHEMBL4513216, “Probing the Open Global Health Chemical Diversity Library for Multistage-Active Starting Points for Next-Generation Antimalarials” (ACS Infect Dis, 2020)

Experiment: Toxicity liver stage against HepG2, at 10uM
Type: cell-based
Set-up: test concentration 10 uM, cell line HepG2-A16-CD81EGFP
Details: human, HepG2-A16-CD81EGFP cells; read-out: INHIBITION
Procedure, shortened: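 Uninfected HepG2-A16-CD81EGFP cells, 3 × 10^3 per well, 1536-well, plated on prespotted compound at 10 μM final, parasite-free screening media added to match infected plates; puromycin 10 μM positive, DMSO 0.5% negative; run in parallel with 48 h PbLuc assay at 37 °C, 5% CO2; viability by CellTiter-Glo luminescence, normalized to controls.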

| Structure (SMILES) | cytotoxicity at 10 µM [%] |
| --- | --- |
| O=C(c1cccnc1)N1CCN(c2ccc(-n3cccc3)nn2)CC1 | -9.73 |
| Cc1cccc(CN2CCC3(CCCN(Cc4cnn(C)c4)C3)C2=O)n1 (stereo unspecified) | 6.02 |
| CC1=N[C@@]2(CC[C@@H]3CN(C(=O)Nc4ccc(F)cc4)C[C@@H]32)C(=O)N1C | 8.1 |
| CC(=O)c1cccc(-n2nc(C(C)=O)c(C(C)=O)c2C)c1 | 4.45 |
| Cc1occc1C(=O)N1CCC2(CC1)CC(c1cccnc1)C(=O)N2C (stereo unspecified) | -7.09 |
| COCC(=O)Nc1cnn(COc2ccc(F)cc2Cl)c1 | -4.52 |
| Cc1ccnc(C2(C)CCCN2S(=O)(=O)c2c(C)noc2C)n1 (stereo unspecified) | 0.795 |
| Cc1cc(C)n(-c2nc(C(=O)NCCS(=O)(=O)N3CCCCC3)cs2)n1 | -10.3 |
| CS(=O)(=O)N1CC(c2nc(N)ncc2-c2ccc(F)cc2)C1 | -3.49 |
| Cc1cc(=O)[nH]c(=O)n1Cc1ncc(-c2ccccc2C(=O)O)s1 | 2.71 |
| COCCC(=O)N1CCC(c2ncncc2-c2ccnc(N)c2)C1 (stereo unspecified) | -2.68 |
| c1nc(C2CCCCO2)ncc1CN1CCOCC1 (stereo unspecified) | -8.45 |
| CC1(C(=O)NC2CCCC2)CCCN(c2ncccn2)C1 (stereo unspecified) | -27.3 |
| CCS(=O)(=O)N1CCCC(c2ccnc(N(C)C)c2)C1 (stereo unspecified) | -5.16 |
| CNC(=O)C1(CCCc2ccncc2)CCCN1 (stereo unspecified) | -6.46 |
| COc1c(C2CCCN2c2ncnc3ccsc23)c(C)nn1C (stereo unspecified) | 18.6 |
| CCn1c(C)cc(C(=O)N2CCC(Nc3cccnn3)CC2)c1C | 4.71 |
| CC(=O)NC1(C(=O)N2CCC(Nc3cccnn3)CC2)CCCCC1 | -5.26 |
| CC(C)(C)NC(=O)CNC(=O)c1cccnc1Oc1cccnc1 | 4.11 |
| Cc1nsc(NCCNS(=O)(=O)c2ccccc2)n1 | -2.78 |
| N#Cc1cccnc1NC1CCN(c2ccccc2OC(F)F)C1=O (stereo unspecified) | 6.37 |

| Structure (SMILES) | cytotoxicity at 10 µM [%] |
| --- | --- |
| O=c1[nH]c2ccccc2c(=O)n1Cc1nnnn1C1CC1 | -16.1 |
| CC(C)NC(=O)CC(C)NC(=O)N(C)Cc1cc(Cl)cn1C (stereo unspecified) | -0.414 |
| CC(C)=CCS(=O)(=O)Cc1nc(C(C)C)no1 | 10.8 |
| COC(=O)NCc1ccc(NC(=O)CC2=CCCCC2)cc1 | 2.97 |
| CSc1nc(C2CC2)nc(C)c1C(=O)NCc1ncc(C)o1 | -3.71 |
| O=C(NCCN1CCOCC1)N(Cc1ccoc1)C1CCCCC1 | -0.315 |
| Cc1ccsc1C(=O)Nc1cc(Br)c(=O)n(C)c1 | -15.1 |
| CSc1[nH]c(=O)c(C(=O)N2CCCC2C2CCCC2)cc1C#N (stereo unspecified) | 5.58 |
| Cc1cc(CNC2(c3ccccc3)CCCCC2)on1 | 0.643 |
| Cc1ccc(SC2CCCC2)c(C(=O)NCc2n[nH]c(=O)[nH]2)c1 | -38.4 |
| CCN(c1ccc(C(=O)NCc2ccnc(C)n2)cc1)C(C)C | -8.78 |
| CCOc1ncccc1CNC(=O)N1CCCC1c1cc(C)no1 (stereo unspecified) | 23.7 |
| Cc1cc2ccccc2n1CCC(=O)NCCS(C)(=O)=O | -5.79 |
| Cc1cc(C(F)(F)F)cc(N2C[C@@H](CN(C)CCO)[C@@H](CO)C2)n1 | -14.4 |
| Cc1nc(CC(=O)N2CCCN(c3ccc(F)cc3)CC2)cs1 | 3.35 |
| CCN1CCC(CC(=O)NCCc2nc(N)cc(O)n2)CC1 | 0.821 |
| CCc1ncc(-c2cn(CCSc3ncn[nH]3)nn2)cn1 | 1.41 |
| O=C1CCOCCN1Cc1ccc(Cl)c(F)c1 | -3.31 |
| COCCC1(CO)CCCN(C(=O)c2cc(=O)[nH]c(=O)[nH]2)C1 (stereo unspecified) | -5.16 |
| Cc1cc(C)nc(N(C)CCN(C)C2CCCC2)n1 | -5.88 |
| Cc1ccncc1-n1cc(CCO)cn1 | -2.51 |

| Structure (SMILES) | cytotoxicity at 10 µM [%] |
| --- | --- |
| O=c1c2ccccc2cnn1Cc1cncn1C1CC1 | 3.72 |
| O=C(c1cncc(NCC2COc3ccccc3C2)n1)N1CCCCC1 (stereo unspecified) | 1.64 |
| CO[C@H]1CNC[C@@H]1NC(=O)CCc1nc(-c2ccccc2)no1 | -1.13 |
| Cc1cccc(-n2nc(CC(C)C)nc2CS(C)(=O)=O)c1 | 1.81 |
| CN(Cc1noc2c1CCCC2)C(=O)CN1C(=O)CSc2ccccc21 | -40.5 |
| COc1ccc(OCC(C)NS(C)(=O)=O)cc1 (stereo unspecified) | 16.6 |
| CCc1cc(N2CCSCC2)n2nc(C)c(C)c2n1 | -0.854 |
| O=C(Cc1cccc(Cl)c1)N[C@@H]1CCNC[C@H]1O | 2.28 |
| CCOc1ccc2cc(C(=O)N3CCn4c(CC)nnc4C3)[nH]c2c1 | -4.77 |
| COC(=O)c1ccc(N2CCN(CCS(C)(=O)=O)C(C)C2)cc1 (stereo unspecified) | -5.57 |
| O=C(CN1CCCCC1Cn1cncn1)NCCOc1ccccc1 (stereo unspecified) | -3.54 |
| CCNc1cc2c(nn1)CCN(C(=O)CCc1c(C)noc1Cl)C2 | -3.25 |
| COCCNC(=O)CN1CCN(c2nc(C)cs2)CC1 | -13.2 |
| O=C1C(NCc2nnc3n2CCCC3)CCN1c1ccccc1Cl (stereo unspecified) | -7.42 |
| O=C(CCCc1ccccn1)N1CCCC1c1noc(C2CC2)n1 (stereo unspecified) | -4.47 |
| CC(NC(N)=O)C(=O)N(C)CCCc1cc(-c2ccccc2)no1 (stereo unspecified) | -1.86 |
| O=C(c1ccc(O)cc1)N1CCN(C(=O)c2ccc3c(c2)COC3)CC1 | -9.75 |
| COc1cccc(OCC(=O)NS(=O)(=O)c2ccc(C)s2)c1 | -5.87 |
| COC(=O)N1CCCC(C(=O)NCc2cc3cccc(OC)c3o2)C1 (stereo unspecified) | -7.72 |
| COc1ccc2cc(C(=O)N3CCCCC3Cn3cccn3)[nH]c2c1 (stereo unspecified) | -9.32 |
| COC(=O)c1ccc(CN[C@@H]2COC[C@H]2Cc2cc(C)no2)cc1 | -23 |

| Structure (SMILES) | cytotoxicity at 10 µM [%] |
| --- | --- |
| Cc1oncc1C(=O)N[C@@H]1CN(Cc2ccco2)C[C@@H]2CCCO[C@@H]21 | -109 |
| Cn1cc(CN2CCC(F)(F)C3(CCN(c4ccccn4)C3)C2)cn1 (stereo unspecified) | -0.434 |
| c1cnc2c(c1)cc([C@@H]1CCCO1)n2CCN1CCOCC1 | -19.7 |
| Cc1ccc(C(=O)N2C[C@@H]3[C@@H](C2)OCC(=O)N3Cc2cccnc2)o1 | 3.8 |
| CN(C)CCOCc1nnc2n1CCN(Cc1ccoc1)CC2 | -10.7 |
| CCS(=O)(=O)N1CCC2(CC1)CC(Oc1ccccn1)CO2 (stereo unspecified) | -1.58 |
| O=C(CC1CC1)N1CCN(Cc2cccnc2)c2ncccc2C1 | 5.15 |
| CC(C)N1CC[C@H]2[C@H](C[C@@H](Cn3cncn3)N2c2nccs2)C1 | 4.68 |
| Cc1nc(C2(O)CCCNCC2)sc1CCOc1ccccc1F (stereo unspecified) | -36.5 |
| O=C(Cc1ccccc1)N1C[C@@H]2OCCN(CC3CCCO3)[C@@H]2C1 (stereo partly specified) | -3.09 |
| C[C@@H]1CN(C2CCOC2)C[C@]12CCN(Cc1cccnc1)C2=O (stereo partly specified) | -106 |
| O=C(N1CCOCC1)[C@@]12CCO[C@@H]1CCN(C1CCCCC1)C2 | 2.14 |
| COCC(=O)NC[C@]12COC[C@H]1CN(Cc1ccc3c(c1)OCO3)C2 | -112 |
| c1cncc(C2COC3(CCN(Cc4cccs4)CC3)C2)c1 (stereo unspecified) | -0.697 |
| NC(=O)C1Cn2ccnc2C2(CCN(C(=O)NC3CCCC3)CC2)O1 (stereo unspecified) | -104 |
| c1ccc(CO[C@@H]2CN(Cc3cccnc3)[C@@H]3COC[C@@H]32)nc1 | -98.7 |
| COC(=O)Cn1c(=O)[nH]c2cn(-c3ccc(Cl)cc3)c(=O)n21 | 23.7 |
| O=C(Cc1cccnc1)N1C[C@@H]2CC[C@H]1CN(Cc1ccc(F)cc1)C2 | 4.54 |
